Shown are actives, neighbours in structure and some others; about 5.5% of the full set was active somewhere.
HePTP inhibitor: blocks human HePTP tyrosine phosphatase. recombinant HePTP phosphatase activity, OD absorbance. inhibition, % at 20 µM. P35236. actives 0.64% (n = 110,000); in the data active means inhibition above about 50%
Target sequence (P35236 whole entry, looked up): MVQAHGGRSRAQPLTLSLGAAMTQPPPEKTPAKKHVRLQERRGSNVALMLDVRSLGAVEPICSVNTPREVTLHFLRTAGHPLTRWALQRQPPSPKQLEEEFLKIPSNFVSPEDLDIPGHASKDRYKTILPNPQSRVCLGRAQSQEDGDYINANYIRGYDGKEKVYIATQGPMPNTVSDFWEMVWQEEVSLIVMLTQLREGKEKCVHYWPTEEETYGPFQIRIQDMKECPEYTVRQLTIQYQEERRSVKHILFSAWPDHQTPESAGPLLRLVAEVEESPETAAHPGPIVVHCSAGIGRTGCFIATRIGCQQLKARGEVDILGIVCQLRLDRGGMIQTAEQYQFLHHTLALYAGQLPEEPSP
PostGolgi yeast: growth inhibition of a yeast mutant, post-Golgi transport screen. AID 739. inhibition, % at 10 µM. actives 0.9% (n = 98,000). post-Golgi transport phenotypic cell assay;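 further: yeast cells grown in 1536-well plates; yeast grown about 18 h at 30C before absorbance read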
Ecoli tolC: blocks growth of E. coli BW25113 tolC mutant | OD615 | growth inhibition, % at 10 µM (by protocol) | actives 2.2% (n = 65,000) | AID 573;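 active means growth inhibition at or above a cutoff equal to the mean over every tested compound plus 3 SD, cut at about 60% in these data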;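 further: growth measured after 20 h incubation at 37 °C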
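Test system: tolC-deleted E. coli BW25113 | Medium: LB with kanamycin 50 µg/mL | Compound dosing: Single concentration, 10 µM final per compound | Schedule: 37 °C, 20 h exposure | Measured by: OD at 615 nm | Evaluation: Percent growth inhibition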
PostGolgi ctrl: inhibits growth of the yeast control strain. efflux-deficient yeast background strain, growth absorbance A615, 16 h. inhibition, % at 10 µM. actives 5% (n = 98,000). AID 738
PLAP activator: activates human placental alkaline phosphatase | P05187 | purified PLAP enzyme, luminescent substrate read-out; stronger effect = higher value | AID 696 | actives 1.2% (n = 96,000) | activation fold at 20 µM; in the data active means activation fold above about 2
Ecoli WT expand: E. coli BW25113 growth inhibition, expanded screen. OD600 absorbance. growth inhibition, % at 100 µM. actives 0.15% (n = 98,000);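 active means growth inhibition above about 50% at one test dose, limit read from the data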;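 further: growth measured after 20 h incubation at 37 °C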
Hits are given with their value. Unless noted, no stated cut-off is given here; in the data, active means inhibition above about 30%; inactive means the rest.

For O=C(Nc1ccccc1N1CCN(C(=O)c2ccccc2)CC1)c1cc2ccccc2o1 the results were HePTP inhibitor inactive, PostGolgi yeast inactive, Ecoli tolC inactive, PostGolgi ctrl 36.2, PLAP activator inactive and Ecoli WT expand inactive.
O=C(CSc1nnc2scc(-c3ccccc3)n12)Nc1ccc2c(c1)OCCO2 was read as HePTP inhibitor inactive, PostGolgi yeast inactive, Ecoli tolC inactive, PostGolgi ctrl 37, PLAP activator inactive and Ecoli WT expand inactive.
For Cc1ccc(O)c(C(=O)CC(=O)c2cccc(F)c2)c1 the results were HePTP inhibitor inactive, PostGolgi yeast inactive, Ecoli tolC 100, PostGolgi ctrl 34, PLAP activator inactive and Ecoli WT expand inactive.
For O=C(CCN1C(=O)C2C3C=CC(C3)C2C1=O)Nc1c(F)cccc1F (stereo unspecified) the results were HePTP inhibitor inactive, PostGolgi yeast inactive, Ecoli tolC inactive, PostGolgi ctrl 39, PLAP activator inactive and Ecoli WT expand inactive.
O=C(c1ccc2c(c1)OCCO2)N(c1ccccn1)C1CCCCC1 was read as HePTP inhibitor inactive, PostGolgi yeast inactive, Ecoli tolC inactive, PostGolgi ctrl inactive, PLAP activator inactive and Ecoli WT expand inactive.
COc1ccc(N2C(=O)C3C4C=CC(C4=C(C)C)C3C2=O)cc1 (stereo unspecified) was read as HePTP inhibitor inactive.
`O=c1oc2c(O)c(O)ccc2c2c1CCC2` gave HePTP inhibitor inactive.
For O=c1c2ccccc2n(Cc2cccc(F)c2)c(=O)n1C1CCCC1 the results were HePTP inhibitor inactive, PostGolgi yeast inactive, Ecoli tolC 77, PostGolgi ctrl 40, PLAP activator inactive and Ecoli WT expand inactive.
Cc1c(N=Cc2ccco2)c(=O)n(-c2ccccc2)n1C was read as HePTP inhibitor inactive, PostGolgi yeast inactive, Ecoli tolC inactive, PostGolgi ctrl inactive, PLAP activator inactive and Ecoli WT expand inactive.
For O=S(=O)(c1ccccc1)n1nc(-c2ccccc2)nc1NCc1ccco1 the results were HePTP inhibitor inactive, PostGolgi yeast inactive, Ecoli tolC inactive, PostGolgi ctrl 36.2, PLAP activator inactive and Ecoli WT expand inactive.
CC(C)C1O/C(=N/C(=O)Nc2ccc(Cl)c(Cl)c2)NC1=O (stereo unspecified) was read as PostGolgi yeast 97.9, Ecoli tolC 97.8, PostGolgi ctrl 91.9, PLAP activator inactive and Ecoli WT expand 53.0.
COc1c(Cl)ccc(Cl)c1C(=O)Nc1ccc(C)cc1 was read as HePTP inhibitor 104.
Screening CCCOc1ccc(C2Nc3ccccc3NC3=C2C(=O)CC(c2ccc(OC)cc2)C3)cc1OC (stereo unspecified) returned HePTP inhibitor inactive.
`COC(=O)Cc1[nH]nc2c1C(c1cccc(OC)c1OC)C(C#N)=C(N)O2` (stereo unspecified) gave HePTP inhibitor inactive, PostGolgi yeast inactive, Ecoli tolC inactive, PostGolgi ctrl inactive, PLAP activator 2 and Ecoli WT expand inactive.
O=C(NC1CCN(C(=O)N2CCOCC2)CC1)c1ccccc1 was read as HePTP inhibitor inactive, PostGolgi yeast inactive, Ecoli tolC inactive, PostGolgi ctrl 34, PLAP activator inactive and Ecoli WT expand inactive.
`CCC(C)c1ccc2oc(-c3ccc(NC(=O)Cn4cnc5c(=O)n(C)c(=O)n(C)c54)cc3)nc2c1` (stereo unspecified) gave HePTP inhibitor inactive, PostGolgi yeast inactive, Ecoli tolC inactive, PostGolgi ctrl 75.9, PLAP activator inactive and Ecoli WT expand inactive.
`COc1ccc(OC)c(C2=Nn3c(nnc3-c3ccco3)SC2)c1` gave HePTP inhibitor inactive, PostGolgi yeast inactive, Ecoli tolC inactive, PostGolgi ctrl inactive, PLAP activator inactive and Ecoli WT expand inactive.
Screening O=C(Oc1ccc2ccccc2c1Cl)N1CCCC1 returned HePTP inhibitor inactive, PostGolgi yeast inactive, Ecoli tolC 61, PostGolgi ctrl inactive, PLAP activator inactive and Ecoli WT expand inactive.
Screening Cc1[nH]c(=O)c(C(=O)/C=C/c2ccccc2F)c2c1CCCC2 returned PostGolgi yeast inactive, PostGolgi ctrl 30.1, PLAP activator inactive and Ecoli WT expand inactive.
Screening COc1ccc(OC)c(CN2CCN(S(=O)(=O)c3ccc(C)cc3)CC2)c1 returned HePTP inhibitor inactive.
For Clc1ccc(Cn2c(-c3cccnc3Cl)nc3ccccc32)cc1 the results were PostGolgi yeast inactive, PostGolgi ctrl inactive, PLAP activator inactive and Ecoli WT expand inactive.
Screening O=C1C(C=Nc2ccccc2O)=C(O)c2ccccc21 returned HePTP inhibitor inactive, PostGolgi yeast inactive, Ecoli tolC inactive, PostGolgi ctrl inactive, PLAP activator inactive and Ecoli WT expand inactive.
For COc1ccc(Cn2c(/C=C/c3ccccc3)nc3ccccc32)cc1 the results were PostGolgi yeast inactive, PostGolgi ctrl 43, PLAP activator inactive and Ecoli WT expand inactive.
Screening O=C1c2ccccc2NC(c2ccc(F)cc2)N1c1ccccc1 (stereo unspecified) returned HePTP inhibitor inactive.
COC(=O)c1ccccc1NC(=O)c1sc(N)nc1C was read as HePTP inhibitor inactive, PostGolgi yeast inactive, Ecoli tolC inactive, PostGolgi ctrl inactive, PLAP activator inactive and Ecoli WT expand inactive.
For Cc1ccccc1Cn1c2ccccc2c2cnn(CC(=O)N3CCN(c4ccccc4)CC3)c(=O)c21 the results were PostGolgi yeast inactive, PostGolgi ctrl 42.3, PLAP activator inactive and Ecoli WT expand inactive.
Screening O=C(NCc1ccccc1)c1c[nH]c2ccc(S(=O)(=O)Nc3ccc4c(c3)OCCO4)cc2c1=O returned HePTP inhibitor inactive, PostGolgi yeast inactive, Ecoli tolC 61, PostGolgi ctrl inactive, PLAP activator inactive and Ecoli WT expand inactive.
For C=CCNC(=S)NNC(=O)C(CCCC)CC(C)O (stereo unspecified) the results were PostGolgi yeast inactive, PostGolgi ctrl inactive and Ecoli WT expand inactive.
`COc1cc(/C=C2/SC(=S)N(C)C2=O)ccc1OCc1ccc(Br)cc1` gave HePTP inhibitor inactive.
For O=c1c(-c2nnc(SCc3ccc(Cl)c(Cl)c3)o2)cccn1Cc1ccccc1 the results were PostGolgi yeast inactive, PostGolgi ctrl 54.0, PLAP activator inactive and Ecoli WT expand inactive.
`O=[N+]([O-])/C=C/c1c(OCc2ccccc2)ccc2ccccc12` gave PostGolgi yeast 104.6, PostGolgi ctrl 99.2, PLAP activator inactive and Ecoli WT expand inactive.
For CCCN(c1ccc(OCC)cc1)c1ncnc2nc[nH]c12 the results were HePTP inhibitor inactive, PostGolgi yeast inactive, Ecoli tolC inactive, PostGolgi ctrl inactive, PLAP activator 2.1 and Ecoli WT expand inactive.
Screening CCCC1CCc2c(c3ccccc3[nH]c2=O)O1 (stereo unspecified) returned PostGolgi yeast inactive, PostGolgi ctrl inactive, PLAP activator inactive and Ecoli WT expand inactive.
Screening CCn1c(O)c(C=Nc2ccccc2)sc1=S returned HePTP inhibitor inactive.
Screening CC(C)c1ccc(/C=C2\SC(=S)N(Cc3ccco3)C2=O)cc1 returned HePTP inhibitor inactive.
Screening CC(OC(=O)c1nsc(Cl)c1Cl)C(=O)NCc1ccco1 (stereo unspecified) returned HePTP inhibitor inactive, PostGolgi yeast inactive, Ecoli tolC inactive, PostGolgi ctrl inactive, PLAP activator inactive and Ecoli WT expand inactive.
COc1ccccc1Cn1c(-c2ccccc2OC)nc2ccccc21 was read as PostGolgi yeast inactive, PostGolgi ctrl 48, PLAP activator inactive and Ecoli WT expand inactive.
`CNc1cc(C)nc(-n2nc(C)cc2C)n1` gave HePTP inhibitor inactive, PostGolgi yeast inactive, Ecoli tolC inactive, PostGolgi ctrl inactive, PLAP activator inactive and Ecoli WT expand inactive.
Screening O=C(NC(Nc1ccccc1)C(=O)c1cccs1)c1ccccc1 (stereo unspecified) returned HePTP inhibitor inactive.
`CC1=CCC(C(=O)N/N=C/c2cccs2)C(c2ccc(F)cc2)C1` (stereo unspecified) gave PostGolgi yeast inactive, PostGolgi ctrl 45, PLAP activator inactive and Ecoli WT expand inactive.

Assay outcomes deposited in PubChem by several laboratories.
